Common to all, as to type: functional
Test [1] relates to Klebsiella pneumoniae. The test is described as follows: Antibacterial activity against Klebsiella pneumoniae. The essentials: (§1)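 Aerobic isolates run by CLSI broth microdilution in cation-adjusted Mueller-Hinton II broth (streptococci plus 2–5% lysed horse blood), about 5 × 10^5 CFU/ml final; 24 h at 35–37°C aerobically; MIC read as lowest concentration without visible growth.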

Test [2] deals with Enterobacter sp. The test is described as follows: Antibacterial activity against Enterobacter sp. The essentials:
as §1

Test [3] has as its system Acinetobacter baumannii. The test is described as follows: Antibacterial activity against Acinetobacter baumannii after 24 hrs by broth microdilution method. A digest of the protocol: (§2)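 CLSI broth microdilution in cation-adjusted Mueller-Hinton II broth, final inoculum about 5 × 10^5 CFU/ml for most strains; streptococci supplemented with 2–5% lysed horse blood, H. influenzae in Haemophilus test medium. Aerobic incubation at 35–37°C for 24 h; MIC = lowest concentration with no visible growth.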
A general note: Dilution methods test growth across graded concentrations, often in twofold steps.

Test [4] concerns Clostridioides difficile. The test is described as follows: Antibacterial activity against Clostridium difficile by agar dilution method. The essentials: (§3)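 Anaerobes by CLSI agar dilution on brucella agar with hemin, vitamin K and 5% laked sheep blood; inoculum from 24-h enriched blood agar colonies resuspended in brucella broth to 0.5 McFarland. Plates incubated anaerobically at 35–37°C for 48 h.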
A general note: In agar dilution, organisms are placed on agar that contains the substance at set levels.

Test [5] relates to Cutibacterium acnes. Kind of test: Antibacterial activity against Propionibacterium acnes. A digest of the protocol: as §3
Test [6] deals with Staphylococcus aureus. Kind of test: Antibacterial activity against […] Staphylococcus aureus ATCC 29213 after 24 hrs by broth microdilution method. The following applies: ATCC 29213, 24 h. A digest of the protocol:
(§4)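 Broth microdilution per CLSI in cation-adjusted Mueller-Hinton II broth, final inoculum approximately 5 × 10^5 CFU/ml. Plates were incubated aerobically at 35 to 37°C for 24 h. MIC was the lowest concentration giving no visible growth. Reserpine, where used, was at a final concentration of 20 μg/ml.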

Test [7] relates to Staphylococcus aureus. Kind of test: Antibacterial activity against ethidium bromide-resistant Staphylococcus aureus BSA678 after 24 hrs by broth microdilution method. The following applies: BSA678, 24 h. A digest of the protocol:
as §4

The test system of test [8] is Staphylococcus aureus. The test is described as follows: Antibacterial activity against ethidium bromide-resistant Staphylococcus aureus Mu50 after 24 hrs by broth microdilution method. The following applies: Mu50, 24 h. The essentials: as §4
The subject of test [9] is Staphylococcus aureus. The test is described as follows: Antibacterial activity against ethidium bromide-resistant Staphylococcus aureus BSA643 after 24 hrs by broth microdilution method. To be noted: BSA643, 24 h. A digest of the protocol:
as §4

Test [10] deals with Escherichia coli. The test is described as follows: Antibacterial activity against Escherichia coli after 24 hrs by broth microdilution method. The essentials: as §2
In test [11] the test system is Pseudomonas aeruginosa. Kind of test: Antibacterial activity against Pseudomonas aeruginosa after 24 hrs by broth microdilution method. The essentials:
as §2

Test [12] deals with Staphylococcus aureus. Kind of test: Antibacterial activity against methicillin-resistant Staphylococcus aureus after 24 hrs by broth microdilution method. The essentials: as §4
Test [13] deals with Neisseria gonorrhoeae. The test is described as follows: Antibacterial activity against Neisseria gonorrhoeae after 24 hrs by broth microdilution method. The essentials:
as §2

The subject of test [14] is Mycoplasmoides pneumoniae. The test is described as follows: Antibacterial activity against Mycoplasma pneumoniae after 24 hrs by broth microdilution method.
Test [15] concerns Streptococcus pneumoniae. Kind of test: Antibacterial activity against Streptococcus pneumoniae by agar dilution method.
Test [16] deals with Enterococcus faecium. Kind of test: Antibacterial activity against Enterococcus faecium. A digest of the protocol:
as §1

For test [17], the system named is Staphylococcus aureus. Kind of test: Antibacterial activity against methicillin-susceptible Staphylococcus aureus after 24 hrs by broth microdilution method. A digest of the protocol:
as §4

Test [18] has as its system Legionella pneumophila. The test is described as follows: Antibacterial activity against Legionella pneumophila after 24 hrs by broth microdilution method.
Test [19] concerns Neisseria meningitidis. The test is described as follows: Antibacterial activity against Neisseria meningitidis after 24 hrs by broth microdilution method. A digest of the protocol:
as §2

Test [20] has as its system Enterococcus faecalis. Kind of test: Antibacterial activity against Enterococcus faecalis. A digest of the protocol: as §1
Test [21] relates to Streptococcus pyogenes. Kind of test: Antibacterial activity against Streptococcus pyogenes. A digest of the protocol:
as §1

The subject of test [22] is Moraxella catarrhalis. The test is described as follows: Antibacterial activity against Moraxella catarrhalis after 24 hrs by broth microdilution method. A digest of the protocol: as §2
For test [23], the system named is Haemophilus influenzae. The test is described as follows: Antibacterial activity against Haemophilus influenzae after 24 hrs by broth microdilution method. A digest of the protocol: as §2
Test [24] has as its system Streptococcus viridans. Kind of test: Antibacterial activity against Streptococcus viridans after 24 hrs by broth microdilution method. The essentials:
as §2

Converted amounts (≈) assume the structure as drawn.

For `CO/N=C(\C(=O)N[C@@H]1C(=O)N2C(C(=O)[O-])=C(C[N+]3(C)CCCC3)CS[C@H]12)c1csc(N)n1` [CEFEPIME], the MIC50 in test [1] was 0.5 µg/mL (≈ 1.04 µM); in [2], 0.06 µg/mL (≈ 0.125 µM); in test [3], 2 µg/mL (≈ 4.16 µM). Further, the MIC90 was 32 µg/mL (≈ 66.6 µM) in test [1], 4 µg/mL (≈ 8.32 µM) in test [2] and 32 µg/mL (≈ 66.6 µM) in test [3].

Turning to `Cc1ncc([N+](=O)[O-])n1CCO` [METRONIDAZOLE], in test [4], the MIC50 was determined as 0.5 µg/mL (≈ 2.92 µM) and the MIC90 is 0.5 µg/mL (≈ 2.92 µM). In [5], this molecule came in with an MIC50 of over 64 µg/mL and an MIC90 of over 64 µg/mL.

One may read the MIC as the lowest concentration that inhibits growth of the organism. Low readings indicate inhibition by little substance, high ones a need for much substance. `CO/N=C1\CN(c2nc3c(cc2F)c(=O)c(C(=O)O)cn3C2CC2)CC1CN` (stereo unspecified) [GEMIFLOXACIN]: the MIC in test [6] amounted to 0.03 µg/mL (≈ 0.077 µM); in test [7], 64 µg/mL (≈ 164 µM); in [8] it was 4 µg/mL (≈ 10.3 µM); in test [9] it was 32 µg/mL (≈ 82.2 µM).

Consider `CC(C)(O/N=C(\C(=O)N[C@@H]1C(=O)N2C(C(=O)[O-])=C(C[n+]3ccccc3)CS[C@H]12)c1csc(N)n1)C(=O)O` [CEFTAZIDIME], for which the MIC50 in test [10] is 0.25 µg/mL (≈ 0.457 µM); in [1], 32 µg/mL (≈ 58.5 µM); in test [2] it was 0.5 µg/mL (≈ 0.915 µM); in test [11] it was 2 µg/mL (≈ 3.66 µM); in test [3], 4 µg/mL (≈ 7.32 µM). Besides, the MIC90 in test [10] was 0.5 µg/mL (≈ 0.915 µM); in test [1] it was over 32 µg/mL; in test [2] it was over 32 µg/mL; in [11], 32 µg/mL (≈ 58.5 µM); in test [3], over 32 µg/mL.

With `CC[C@H]1OC(=O)[C@H](C)[C@@H](O[C@H]2C[C@@](C)(OC)[C@@H](O)[C@H](C)O2)[C@H](C)[C@@H](O[C@@H]2O[C@H](C)C[C@H](N(C)C)[C@H]2O)[C@](C)(O)C[C@@H](C)CN(C)[C@H](C)[C@@H](O)[C@]1(C)O` [AZITHROMYCIN], the MIC50 in [12] was over 8 µg/mL; in [13], 0.06 µg/mL (≈ 0.0801 µM); in test [15], 4 µg/mL (≈ 5.34 µM); in [16], over 16 µg/mL; in [17], 1 µg/mL (≈ 1.34 µM); in test [19], 0.5 µg/mL (≈ 0.668 µM). Moreover, the MIC50 in test [20] is 4 µg/mL (≈ 5.34 µM); in test [21] it was 0.12 µg/mL (≈ 0.16 µM); in test [22], 0.015 µg/mL (≈ 0.02 µM); in [23] it was 0.5 µg/mL (≈ 0.668 µM); in [24], 1 µg/mL (≈ 1.34 µM). The MIC90 in [13] is 0.12 µg/mL (≈ 0.16 µM); in [15], over 8 µg/mL; in test [16], over 16 µg/mL; in test [17], over 8 µg/mL; in test [19], 1 µg/mL (≈ 1.34 µM); in test [20], over 16 µg/mL. Moreover, the MIC90 in test [21] is over 8 µg/mL; in [22], 0.03 µg/mL (≈ 0.0401 µM); in [23], 2 µg/mL (≈ 2.67 µM); in test [24], 4 µg/mL (≈ 5.34 µM). For the same molecule, the values for the MIC in test [14] and in test [18] were at most 0.004 µg/mL and 0.12 µg/mL (≈ 0.16 µM), respectively.

In [19], `CN(C)c1ccc(O)c2c1C[C@H]1C[C@H]3[C@H](N(C)C)C(O)=C(C(N)=O)C(=O)[C@@]3(O)C(O)=C1C2=O` [MINOCYCLINE] had an MIC50 of 0.12 µg/mL (≈ 0.262 µM) and an MIC90 of 0.12 µg/mL (≈ 0.262 µM).

Turning to `C[C@H]1c2cccc(O)c2C(=O)C2=C(O)[C@]3(O)C(=O)C(C(N)=O)=C(O)[C@@H](N(C)C)[C@@H]3[C@@H](O)[C@@H]21.O` [DOXYCYCLINE], the MIC in [14] was determined as 0.25 µg/mL; in [18] it was 1 µg/mL.

These data come from ChEMBL document CHEMBL1147099, “In vitro and in vivo antibacterial activities of heteroaryl isothiazolones against resistant gram-positive pathogens” (Antimicrob Agents Chemother, 2007).
